Results from different studies.
Each line is one published result; the experiments were not run side by side. Converted amounts (≈) assume the structure as drawn.
Organism: Cryptococcus neoformans

C[C@@H]1[C@H](O)[C@@H](C)/C=C/C=C/C=C/C=C/C=C/C=C/C=C/[C@H](O[C@@H]2O[C@H](C)[C@@H](O)[C@H](N)[C@@H]2O)C[C@@H]2O[C@](O)(C[C@@H](O)C[C@@H](O)[C@H](O)CC[C@@H](O)C[C@@H](O)CC(=O)O[C@H]1C)C[C@H](O)[C@H]2C(=O)O has an MFC of 2.5 µg/mL (≈ 2.71 µM) (microbial killing; ATCC90113).
For C#CCCCCCCCCCCCC(O)CC(O)CO (stereo not shown), the IC50 was 8 µg/mL (≈ 28.1 µM) (microbial growth; broth dilution; ATCC90113).
With OCCN1CCN(CCCN2c3ccccc3Sc3ccc(Cl)cc32)CC1 the MIC was 16 µg/mL (microbial growth; broth dilution).
With O=C(CCCCCCCC[P+](c1ccccc1)(c1ccccc1)c1ccccc1)Nc1cc(O)c(O)c(O)c1.[Br-] the MIC was 8 µg/mL (microbial growth; broth dilution; ATCC208821; 24 h).
Cl.Oc1cccc2c1[nH]c1c(C3=CC4(O)CC/C=C\CCCCN5CCC3C3(CC6/C=C\CCCCN6C43)C5)nccc12 (single isomer, unassigned; (+)) gave an IC50 of 2.69 µg/mL (microbial growth; ATCC90113).
O=C(CCc1cc(O)c(O)c(O)c1)NCCCCCCCC[P+](c1ccccc1)(c1ccccc1)c1ccccc1.[Br-] gave an MIC of > 32 µg/mL (microbial growth; broth dilution; ATCC208821; 24 h).
The MIC of Cc1occc(=O)c1O is reported as > 100 µM (microbial growth; broth dilution; 48 h).
O=C(CCCCCCCCCC[P+](c1ccccc1)(c1ccccc1)c1ccccc1)Nc1ccc(O)c(O)c1.[Br-] has an MIC of > 32 µg/mL (microbial growth; broth dilution; ATCC208821; 24 h).
For C#CCCCCCCCCC=CCC(O)CC(O)CO (stereo not shown), the IC50 was > 8 µg/mL (microbial growth; broth dilution; ATCC90113).
The IC50 of C[C@@H]1[C@H](O)[C@@H](C)/C=C/C=C/C=C/C=C/C=C/C=C/C=C/[C@H](O[C@@H]2O[C@H](C)[C@@H](O)[C@H](N)[C@@H]2O)C[C@@H]2O[C@](O)(C[C@@H](O)C[C@@H](O)[C@H](O)CC[C@@H](O)C[C@@H](O)CC(=O)O[C@H]1C)C[C@H](O)[C@H]2C(=O)O is reported as 0.69 µg/mL (≈ 0.747 µM) (microbial growth; broth dilution; ATCC90113).
